procasp7 counter – procaspase-7 activators, primary screen, counter-screen for procaspase-3 activator project, biochemical, absorbance, HTS, human. Caspase-7 (Homo sapiens), P55210. activation, % at 8.5 µM. 330,000 compounds, 0.093% hits. recombinant procaspase-7, Ac-DEVD-pNA absorbance 405 nm; D23A/D198A/D206A triple mutant, cannot self-cleave; scale: DMSO 0, 5 µM enzyme 100;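 active = percent activation above the screen-wide mean plus 3 SD, cut at about 25% in these data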
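Assay system: Uncleavable procaspase-7 mutant enzyme; Input: 2 µM procaspase-7 mutant as dispensed; Also added: DEVD-pNA substrate; Medium: Zinc-free HEPES pH 7.4 with 300 mM NaCl, 0.01% Triton X-100; Timing: 1 h compound preincubation, 2 h substrate cleavage, 25 °C; Measured by: Epi-absorbance of released pNA at 405 nm, two timepoints.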
procasp3 activ – activators of human procaspase-3 D3A mutant, primary screen, biochemical, absorbance, PC-3 D3A mutant, single concentration; Caspase-3 (Homo sapiens), P42574; recombinant procaspase-3 D3A, Ac-DEVD-pNA absorbance 405 nm; activation, % at 8.5 µM; 330,000 compounds, 0.11% hits; AID 463141, 2010;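 active = activation above the mean of all tested compounds plus 3 SD, cut at about 21% in these data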;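 also: 0% = DMSO alone and 100% = DMSO wells spiked with extra 5 µM PC-3 D3A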
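Assay system – Procaspase-3 D3A mutant, all three cleavage aspartates alanine · Controls – DMSO-only low control, 5 µM PC-3 D3A high control · Schedule – 1 h compound preincubation, 2 h substrate hydrolysis at 25 °C · Signal – 405 nm absorbance of p-nitroaniline, reads at 0 and 120 min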
CHT inh – inhibitors of human choline transporter CHT | High affinity choline transporter 1 (Homo sapiens), Q9GZV3 | CHT-expressing cells, membrane potential dye, choline response; stronger effect = lower value | B-score at 10 µM | 310,000 compounds, 0.86% hits | AID 488975, 2010;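 active = B-score over 3 SD under the library average, and starting fluorescence ratio not unusually high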;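 also: choline stimulus applied at its EC90 after an EC20 pre-addition; B-score computed on integrated fluorescence ratio after choline addition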
Target sequence (Q9GZV3 whole entry, looked up): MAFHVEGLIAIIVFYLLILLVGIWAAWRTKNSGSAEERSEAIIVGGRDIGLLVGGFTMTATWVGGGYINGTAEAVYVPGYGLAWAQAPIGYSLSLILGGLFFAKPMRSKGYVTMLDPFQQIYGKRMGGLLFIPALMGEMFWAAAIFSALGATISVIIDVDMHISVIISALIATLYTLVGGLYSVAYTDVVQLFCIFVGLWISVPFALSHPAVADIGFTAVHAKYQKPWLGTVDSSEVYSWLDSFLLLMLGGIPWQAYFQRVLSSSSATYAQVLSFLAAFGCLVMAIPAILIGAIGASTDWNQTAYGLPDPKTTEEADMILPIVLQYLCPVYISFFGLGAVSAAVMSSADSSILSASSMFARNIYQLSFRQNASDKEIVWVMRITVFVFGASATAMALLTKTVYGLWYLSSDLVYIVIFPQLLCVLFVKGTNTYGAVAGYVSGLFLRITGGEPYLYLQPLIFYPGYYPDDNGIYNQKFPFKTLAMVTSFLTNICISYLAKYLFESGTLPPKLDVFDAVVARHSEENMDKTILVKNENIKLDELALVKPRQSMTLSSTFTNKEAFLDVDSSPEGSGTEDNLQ
CHT PAM – CHT positive allosteric modulators, primary screen, cell-based, membrane potential dye, choline EC20; CHT-expressing cells; stronger effect = higher value; LV-AA mutant CHT in HEK293 cells; B-score at 10 µM; AID 488977, 2010; 310,000 compounds, 0.49% hits;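 active = initial fluorescence not abnormally high and integrated response B-score, plate-corrected, over 3 SD above library mean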
Active calls of the source: *; i = inactive; . = not tested or not shown. A selection: hits, their analogues and other compounds. The true share with any hit is near 1.3%.

SMILES	procasp7 counter	procasp3 activ	CHT inh	CHT PAM
CCOC(=O)c1c(CN2CCN(CCO)CC2)n(C)c2cc(Br)c(OC)cc12	13.1	-5.2	i	7.72*
Cc1ccc(OCc2cc(C(=O)N3CCC(C(O)C(C)C)CC3)no2)cc1C (stereo not given)	2.2	0.1	i	i
O=C1NC(=S)SC1=C1CCCCCC1	-5.0	-14.9	-6.03*	i
CCOC(=O)c1c(CN2CCCCC2)n(C)c2cc(Br)c(O)c(CN(C)C)c12	-9.6	5.9	i	10.6*
CN(CCO)C(=O)C(c1ccccc1)c1ccccc1	4.0	-3.6	i	i
Cc1cc(C(=O)OCC(=O)NCc2ccco2)c(C)n1-c1ccc(F)cc1	0.3	-5.7	-6.27*	i
CC1CCCC(C)N1/N=C/c1cc(Br)cc(Br)c1O (stereo not given)	3.2	0.1	i	i
Nc1nnc(SCC(=O)Nc2nnc(-c3ccccc3)o2)s1	1.6	-9.5	.	.
O/N=C(/c1ccccc1)c1cc2cc(Br)cc(Br)c2o1	0.1	-5.1	i	i
Cc1c(C)c2ccc(OC(C)C(=O)NC3CCN(Cc4ccccc4)CC3)cc2oc1=O (stereo not given)	5.4	5.2	i	i
O=C(c1ccco1)N1CCN(C(=O)c2ccc(COc3ccc4c(c3)CCC4)o2)CC1	5.0	-8.5	i	i
COc1nc(N=C(N)N)nc2ccc(C)cc12	-5.1	-3.1	i	7.44*
CCOC(=O)N1CCN(C(=O)c2ccc3c(c2)N(Cc2ccc(F)cc2)CCS3)CC1	-5.2	4.6	-5.16*	i
COCCn1c(SCC(=O)N2CCCc3ccccc32)nc2c(c1=O)SC(C)C2 (stereo not given)	-5.0	10.8	i	i
CCOCc1c(C(=O)NCc2ccccc2CN2CCCC2)oc2ccccc12	-6.5	7.1	.	.
CCOc1ccc2ncc(S(=O)(=O)c3ccccc3)c(N3CCC4(CC3)OCCO4)c2c1	7.4	13.6	i	i
N#Cc1ccsc1NC(=O)c1ccc(Cl)c([N+](=O)[O-])c1	-6.3	-6.2	-8.74*	i
Cc1csc(NC(=O)CN2C(=O)COc3ccc(Cl)cc32)n1	5.3	3.9	i	i
CCN(CC)CCN(C(=O)C1=COCCO1)c1nc2cc(C)cc(C)c2s1	3.1	-0.9	-6.02*	i
CCCC(=O)N1CCN(c2nc(CC(C)C)c3c(c2C#N)CCC3)CC1	2.1	1.4	i	7*
COC(=O)c1sc(N2C(=O)C(O)=C(C(=O)c3ccc(C)o3)C2c2cccs2)nc1C (stereo not given)	-66.6	-19.9	-5.84*	i
CCCCCCCC(=O)N1CCN(c2cc3c(cc2F)c(=O)c(C(=O)O)cn3CC)CC1	.	.	i	i
CSc1ccc(CN(C)CC(=O)NC(C)c2ccccc2)cc1 (stereo not given)	-4.4	-1.4	i	i
COc1cccc(C(CNC(=O)C2CCN(C(=O)Nc3ccccc3)CC2)N(C)C)c1 (stereo not given)	-1.7	7.9	.	.
COCc1cc(C)nc(SCC[N+](C)(C)CC(=O)c2ccc(Br)cc2)c1C#N	1.3	-2.0	i	i
SMILES	procasp7 counter	procasp3 activ	CHT inh	CHT PAM
COc1cc(CN2CCC(n3nccc3NC(=O)c3ccccc3OC)CC2)ccc1F	6.5	1.4	i	i
C[C@@H]1C(NC(=O)c2ccccc2)CC2CC1C2(C)C (stereo not given in full)	-22.8	5.5	-4.98*	i
CCCCn1c(/C=N/Nc2nc3ccccc3[nH]2)nc2ccccc21	2.3	25.4*	i	i
CCOC(=O)c1c(C)n(C)c2ccc(O)c(CN3CCCCC3)c12	2.6	0.2	-13.3*	i
Cc1ccc(S(=O)(=O)NNC(=O)Nc2ccc(Cl)cc2)cc1	-0.4	-1.5	i	i
COc1ccc(CCNCc2cc3ccc(C)cc3[nH]c2=O)cc1OC	6.2	7.5	i	i
Cc1c(CC(=O)O)c(=O)oc2cc(OCc3ccc(Cl)cc3)ccc12	-2.1	-2.0	i	i
CCN1CCCC1CNC(=O)C1CCN(Cc2nc(-c3cccc(Br)c3)oc2C)CC1 (stereo not given)	-2.7	0.4	i	8.32*
COc1ccc(OC)c(C(=O)CN2CCN(S(=O)(=O)c3ccc(Br)cc3)CC2)c1	-3.3	-0.7	-6.55*	i
COc1cccc(NC(=O)CN(C)C(=O)CNC(=O)c2ccc3ccccc3c2)c1	10.2	-5.5	i	i
CCCCN(CC)CCCNC(=O)c1cn(CC)c2ccc(S(=O)(=O)N3CCc4ccccc4C3)cc2c1=O	0.6	3.3	-12.9*	i
CCN1CCN(c2nc(-c3ccncc3)nc3ccccc23)CC1	8.7	-4.3	-6.94*	i
CC1CCN(S(=O)(=O)c2ccc(NC(=O)CN3CCCC3)cc2)CC1	5.0	8.6	i	i
Cc1ccc2nc(N(CCCN(C)C)C(=O)c3ccc(S(=O)(=O)N4CCCCCC4)cc3)sc2c1	-0.5	6.8	-5.47*	i
Fc1ccc(-c2csc3ncnc(N4CCN(Cc5ccccc5)CC4)c23)cc1	-10.9	-0.5	i	i
COc1ccc(Nc2nc(-c3sc(NC(C)=O)nc3C)cs2)cc1	-7.9	-6.1	-5.09*	i
COC(=O)CSc1nc2sc3c(c2c(=O)n1C1CCCCC1)CCN(C)C3	-13.6	-5.8	i	8.85*
CC(O)(CS(=O)(=O)Cc1ccccc1)c1ccccc1Cl (stereo not given)	-10.7	5.7	i	i
CCOC(=O)c1c(C)[nH]c(C(=O)OCC(=O)N2CCN(S(=O)(=O)c3ccc(C)cc3C)CC2)c1C	-15.1	5.2	.	.
CC(C)n1cnc2c(Nc3ccc(F)c(Cl)c3)nc(NCCO)nc21	4.5	7.0	-5.43*	i
Cc1ccc(S(=O)(=O)N2CCC(C(=O)OC(C)C(=O)NC3CCCCC3C)CC2)cc1 (stereo not given)	-3.4	1.2	.	.
COc1cc(NC(=O)CN2CCN(CC(=O)Nc3ccccc3OC)CC2)cc(OC)c1	10.3	-4.2	i	i
Cc1ccc(S(=O)(=O)N2C[C@@H]3[C@H]4CC[C@H](C4)[C@@H]3[C@@H](C)[C@@H]2C2CCCCC2=O)cc1 (stereo not given in full)	6.0	-7.3	.	.
COC(=O)c1ccc(N2CCN(C)CC2)c(NC(=O)c2ccc(Br)o2)c1	11.4	12.2	-5.33*	i
Cc1n[nH]c(C)c1N1C(=O)c2cccc3c(Br)ccc(c23)C1=O	1.4	2.7	-7.37*	i
CC(NC(=O)c1cccc(OC2CCN(C3CCN(C)CC3)CC2)c1)c1ccccc1 (stereo not given)	3.8	-10.0	i	i
O=c1cc(-c2ccccc2Cl)oc2c([N+](=O)[O-])c(O)cc(O)c12	-2.3	-1.6	-12.8*	i

Screens: PubChem BioAssay, several laboratories
